Format in all cases: functional
Test [1] is filed under the species Mus musculus. Kind of test: Percent inhibition of [3H]-colchicine binding to tubulin with molar ratio of 1:1 (inhibitor: [3H]-colchicine). The method in brief:
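5 µM ligand, 5 µM tubulin and 5 µM [3H]colchicine in PMEG buffer (PME plus 0.1 mM GTP) were incubated 1.5 h at 37 °C, then quenched on ice. Bound label was separated by centrifuged G-50 gel filtration and counted by scintillation. Percent inhibition is relative to a no-ligand control, run in quadruplicate and averaged.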

The species entered for test [2] is Mus musculus. Kind of test: Concentration required to effect a 50% reduction in microtubule polymerization. The following applies: read-out: I50. In outline:
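GTP was added to 1 mM final and the sample warmed to 37 °C. Turbidity was followed at 400 nm, and percent inhibition was taken from plateau absorbance versus a no-ligand control. I50 was interpolated from the inhibition–concentration plot.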

For test [3], the species on record is Mus musculus. Kind of test: Percent inhibition of [3H]colchicine binding to tubulin with molar ratio of 1:10 (inhibitor: [3H]colchicine).

The values that follow come from ChEMBL document CHEMBL1126973, “Synthesis and tubulin binding of novel C-10 analogues of colchicine” (J Med Chem, 1993).

The structures appear in SMILES notation.

On to `CCC(C)c1ccc2c(cc1=O)[C@@H](NC(C)=O)CCc1cc(OC)c(OC)c(OC)c1-2` (some centres not stated), for which the Inhibition in test [1] worked out at 19.6%; in test [3] it was 57.1%. Moreover, the IC50 in test [2] was found to be 10 µM.
Consider `COc1cc2c(c(OC)c1OC)-c1ccc(I)c(=O)cc1[C@@H](NC(C)=O)CC2`, for which the Inhibition is 74% in test [1] and 98.3% in test [3]. Further, in test [2], the IC50 turned out to be 3.8 µM.
In the case of `COc1cc2c(c(OC)c1OC)-c1ccc(OC(C)C)c(=O)cc1[C@@H](NC(C)=O)CC2`, the Inhibition in test [1] worked out at 10.1%; in test [3] it was 50.5%. Also, the IC50 in test [2] came out at 23 µM.
On to `COc1cc2c(c(OC)c1OC)-c1ccc(Br)c(=O)cc1[C@@H](NC(C)=O)CC2`, for which the Inhibition in test [1] is 59.4%; in test [3] it was 97.4%. In test [2], the IC50 was 3.3 µM.
Taken in the same sequence, the figures for `COc1cc2c(c(OC)c1OC)-c1ccc(C(C)C)c(=O)cc1[C@@H](NC(C)=O)CC2` were 44.9%, 90% and 4.2 µM.
With `COc1cc2c(c(OC)c1OC)-c1ccc(C(C)(C)C)c(=O)cc1[C@@H](NC(C)=O)CC2`, the Inhibition in test [1] is 21.9%; in test [3], 69.4%. In test [2], the IC50 stood at 4.2 µM.
With `COc1cc2c(c(OC)c1OC)-c1ccc(N=[N+]=[N-])c(=O)cc1[C@@H](NC(C)=O)CC2`, the Inhibition is 51.1% in test [1] and 95.8% in test [3]. Also, in test [2], the IC50 is 4.2 µM.
Taken in the same sequence, the figures for `CCc1ccc2c(cc1=O)[C@@H](NC(C)=O)CCc1cc(OC)c(OC)c(OC)c1-2` were 54.9%, 96.5% and 4.2 µM.
As to `CCOc1ccc2c(cc1=O)[C@@H](NC(C)=O)CCc1cc(OC)c(OC)c(OC)c1-2`, the Inhibition was determined as 24.6% in test [1] and 75% in test [3]. Further, the IC50 in test [2] was found to be 6.1 µM.
Taken in the same sequence, the figures for `COc1cc2c(c(OC)c1OC)-c1ccc(-c3ccccc3)c(=O)cc1[C@@H](NC(C)=O)CC2` were 10.6%, 25.6% and 57 µM.
Taken in the same sequence, the figures for `COc1cc2c(c(OC)c1OC)-c1ccc(Cl)c(=O)cc1[C@@H](NC(C)=O)CC2` were 57.2%, 96.2% and 3.7 µM.
Taken in the same sequence, the figures for `CCCCc1ccc2c(cc1=O)[C@@H](NC(C)=O)CCc1cc(OC)c(OC)c(OC)c1-2` were 13.9%, 24.7% and 26 µM.
With `COc1cc2c(c(OC)c1OC)-c1ccc(C)c(=O)cc1[C@@H](NC(C)=O)CC2`, the Inhibition in test [1] amounted to 56.6%; in test [3], 96.7%. For the same compound, the IC50 in test [2] is 4.1 µM.
With `CCCOc1ccc2c(cc1=O)[C@@H](NC(C)=O)CCc1cc(OC)c(OC)c(OC)c1-2`, the Inhibition in test [1] was determined as 16.6%; in test [3] it was 54.8%. For the same compound, the IC50 in test [2] stood at 11 µM.
For `COc1cc2c(c(OC)c1OC)-c1ccc(CC(C)C)c(=O)cc1[C@@H](NC(C)=O)CC2`, the results for the Inhibition in test [1] and in test [3] were 13.4% and 36.7%, respectively. In addition, the IC50 in test [2] was determined as 8.5 µM.
Taken in the same sequence, the figures for `CCCc1ccc2c(cc1=O)[C@@H](NC(C)=O)CCc1cc(OC)c(OC)c(OC)c1-2` were 41.7%, 89.2% and 3.5 µM.
In the case of `COc1cc2c(c(OC)c1OC)-c1ccc(F)c(=O)cc1[C@@H](NC(C)=O)CC2`, the Inhibition in test [1] is on record as 11%; in test [3] it was 50.2%. Further, the IC50 in test [2] was determined as 8.2 µM.
`COc1cc2c(c(OC)c1OC)-c1cccc(=O)cc1[C@@H](NC(C)=O)CC2` [CHOLCHICIDE]: the Inhibition is reported as 13.2% in test [1] and 53.7% in test [3]. Also, in test [2], the IC50 stood at 7.9 µM.
With `COc1cc2c(c(OC)c1OC)-c1ccc(OC)c(=O)cc1[C@@H](NC(C)=O)CC2` [COLCHICINE], the values for the Inhibition in test [1] and in test [3] were 37.2% and 89.7%, respectively. Besides, the IC50 in test [2] is 5.1 µM.
